What is called inhibition is the relative decrease from the control value, in per cent.

Each structure is given as a SMILES string. Activity calls are given as the source filed them. The rule behind the calls is not given here.

Format in all cases: functional
Assay [1] is filed under the species Rattus norvegicus. Description: Irreversible inhibition against Norepinephrine (NE)-induced response in rat vas deferens with benextramine (BHC) as standard at a concentration of 10e-4 M. The method, boiled down: (§1)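 Rat vas deferens tissues were held at 32 °C under 95% O2/5% CO2 at 0.50 g loading tension, with contractions recorded by force transducer. After 1 h equilibration and a medium change, antagonist was incubated for 30 min, then drained and washed out for 30 min. Cumulative NE concentration-response curves followed. The fall in maximal response, as percent of control, is reported as mean ± SEM of five experiments.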

The target of assay [2] is Adrenergic receptor alpha (Rattus norvegicus) (UniProt P15823+P23944+P43140+P22086+P19328+P22909). Description: Irreversible inhibition against Norepinephrine (NE)-induced response in rat vas deferens with benextramine (BHC) as standard at a concentration of 2 x 10e-5 M. The gist of the method: as §1
The species entered for assay [3] is Rattus norvegicus. Description: Irreversible inhibition against Norepinephrine (NE)-induced response in rat vas deferens with benextramine (BHC) as standard at a concentration of 6 x 10e-6 M. The method, boiled down: as §1
For assay [4], the species on record is Rattus norvegicus. Description: Irreversible inhibition against Norepinephrine (NE)-induced response in rat vas deferens with benextramine (BHC) as standard at a concentration of 2 x 10e-5 M; Inactive. The method, boiled down: as §1
Assay [5] is filed under the species Rattus norvegicus. Description: Irreversible inhibition against Norepinephrine (NE)-induced response in rat vas deferens with benextramine (BHC) as standard at a concentration of 10e-4 M; Inactive. The gist of the method:
as §1

`OC(CNCCCCCCNCCSSCCNCCCCCCNCC(O)c1ccccc1)c1ccccc1` (stereo not given): in the assay filed under Rattus norvegicus [1], testing at 100 µM gave an inhibition of 40%. The molecule further registered an inhibition in assay [2] of 13%.
Turning to `COc1cccc(C(O)CNCCCCCCNCCSSCCNCCCCCCNCC(O)c2cccc(OC)c2)c1` (stereo not given), the inhibition in assay [2] was determined as 91%.
`c1coc(CNCCCCCCNCCSSCCNCCCCCCNCc2ccco2)c1` displayed an inhibition in assay [2] of 100%. The molecule also had an inhibition at 6 µM in the assay listed under Rattus norvegicus [3] of 79%.
The molecule `C(CCCN1CCCC1)CCNCCSSCCNCCCCCCN1CCCC1` returned an inhibition in assay [2] of 98%.
In turn, `c1ccc2c(c1)CN(CCCCCCNCCSSCCNCCCCCCN1CNc3ccccc3C1)CN2` came in with an inhibition in assay [2] of 89%.
Still for that read-out and setting: in the case of `COc1ccccc1C(O)CNCCCCCCNCCSSCCNCCCCCCNCC(O)c1ccccc1OC` (stereo not given) it was 82%.
On to `c1ccc2c(c1)OC[C@@H](CNCCCCCCNCCSSCCNCCCCCCNC[C@@H]1COc3ccccc3O1)O2`, for which, in the assay filed under Rattus norvegicus [1], testing at 100 µM gave an inhibition of 68%. Besides, the inhibition result in the assay filed under Rattus norvegicus [4] is “inactive”.
`CN(CCCCCCN1CCCCC1)CCSSCCN(C)CCCCCCN1CCCCC1` yielded an inhibition in assay [2] of 34%.
For `c1ccc(CCNCCCCCCNCCSSCCNCCCCCCNCCc2ccccc2)cc1`, in the assay filed under Rattus norvegicus [1], at 100 µM the inhibition was 32%. In addition, the inhibition entry in the assay listed under Rattus norvegicus [4] was “inactive”.
Regarding `CN(CCCCCCN1CNc2ccccc2C1)CCSSCCN(C)CCCCCCN1CNc2ccccc2C1`, in the assay filed under Rattus norvegicus [1], testing at 100 µM gave an inhibition of 6%. The inhibition entry in the assay listed under Rattus norvegicus [4] is “inactive”.
For `c1ccc2c(c1)CN(CCCCCCNCCSSCCNCCCCCCN1COc3ccccc3C1)CO2`, in the assay listed under Rattus norvegicus [1], 100 µM produced 34% inhibition. Further, in the assay listed under Rattus norvegicus [4], the inhibition result was “inactive”.
`COc1ccccc1CNCCCCCCNCCSSCCNCCCCCCNCc1ccccc1OC` [BENEXTRAMINE] showed an inhibition in assay [2] of 100%. The inhibition at 6 µM in the assay listed under Rattus norvegicus [3] amounted to 35%.
As to `Nc1ccccc1C(=O)NCCCCCCNCCSSCCNCCCCCCNC(=O)c1ccccc1N`, the inhibition at 100 µM in the assay listed under Rattus norvegicus [1] was determined as 55%. Moreover, the inhibition entry in the assay filed under Rattus norvegicus [4] is “inactive”.
The molecule `COc1ccc(C(O)CNCCCCCCNCCSSCCNCCCCCCNCC(O)c2ccc(OC)cc2)cc1` (stereo not given) had an inhibition in assay [2] of 81%.
Regarding `NC(CCCCCNCCSSCCNCCCCCC(N)Cc1ccccc1)Cc1ccccc1` (stereo not given), the inhibition in assay [2] was 57%.
Take `c1ccc2c(c1)OC[C@H](CNCCCCCCNCCSSCCNCCCCCCNC[C@H]1COc3ccccc3O1)O2`: 100 µM produced 79% inhibition in the assay listed under Rattus norvegicus [1]. Further, the inhibition entry in the assay filed under Rattus norvegicus [4] is “inactive”.
Molecule `c1ccc2c(c1)CCN2CCCCCCNCCSSCCNCCCCCCN1CCc2ccccc21` displayed an inhibition in assay [2] of 37%.
In turn, `c1csc(CNCCCCCCNCCSSCCNCCCCCCNCc2cccs2)c1` came in with an inhibition in assay [2] of 70%.
For the molecule `COc1ccccc1CNCCCCCCOCCSSCCOCCCCCCNCc1ccccc1OC`, the inhibition in assay [2] was 36%.
Same read-out and setting: with `OC(CNCCCCCCNCCSSCCNCCCCCCNCC(O)c1ccc2c(c1)OCO2)c1ccc2c(c1)OCO2` (stereo not given) the figure was 43%; with `Nc1ccccc1CNCCCCCCNCCSSCCNCCCCCCNCc1ccccc1N`, 79%; with `c1ccc(CNCCCCCCOCCSSCCOCCCCCCNCc2ccccc2)cc1`, 32%.
Turning to `c1ccc2c(CNCCCCCCNCCSSCCNCCCCCCNCc3c[nH]c4ccccc34)c[nH]c2c1`, the inhibition at 100 µM in the assay listed under Rattus norvegicus [1] stood at 46%. Also, in the assay filed under Rattus norvegicus [4], the inhibition entry is “inactive”.
`COc1ccc(C(O)CNCCCCCCNCCSSCCNCCCCCCNCC(O)c2ccc(OC)c(OC)c2)cc1OC` (stereo not given) gave an inhibition in assay [2] of 87%.
Molecule `c1ccc(COCCCCCCNCCSSCCNCCCCCCOCc2ccccc2)cc1` came in with an inhibition in assay [2] of 60%.
In assay [2], `O=C(Cc1ccccc1)NCCCCCCNCCSSCCNCCCCCCNC(=O)Cc1ccccc1` returned an inhibition of 44%.
As to `C1CCN(CCSSCCN2CCCCC2)CC1`, the inhibition result in the assay filed under Rattus norvegicus [5] and in the assay filed under Rattus norvegicus [4] was “inactive” in each case.
Take `CN(CCCCCCN1CCCC1)CCSSCCN(C)CCCCCCN1CCCC1`: the inhibition in assay [2] is 41%.
The same measure, in the same setting: with `COc1cc(C(O)CNCCCCCCNCCSSCCNCCCCCCNCC(O)c2cc(OC)c(OC)c(OC)c2)cc(OC)c1OC` (stereo not given) the figure was 98%.
In turn, `c1cc2c(cc1COCCCCCCNCCSSCCNCCCCCCOCc1ccc3c(c1)OCO3)OCO2` yielded an inhibition at 100 µM in the assay listed under Rattus norvegicus [1] of 45%. Besides, the inhibition result in the assay filed under Rattus norvegicus [4] was “inactive”.
Regarding `CCN(CC)CCSSCCN(CC)CC`, the inhibition entry in the assay listed under Rattus norvegicus [5] and in the assay listed under Rattus norvegicus [4] was “inactive” in each case.
As to `c1ccc(CNCCSSCCNCc2ccccc2)cc1`, the inhibition at 100 µM in the assay listed under Rattus norvegicus [1] amounted to 48%. In assay [2], this molecule showed an inhibition of 12%.
Consider `Cn1ccc(CNCCCCCCNCCSSCCNCCCCCCNCc2ccn(C)c2)c1`, for which, in assay [2], the inhibition stood at 100%. Besides, in the assay listed under Rattus norvegicus [3], at 6 µM the inhibition was 54%.
Molecule `COc1ccccc1COCCCCCCNCCSSCCNCCCCCCOCc1ccccc1OC` returned an inhibition in assay [2] of 58%.
As to `c1ccc2c(c1)CCN(CCCCCCNCCSSCCNCCCCCCN1CCc3ccccc3C1)C2`, 100 µM produced 66% inhibition in the assay filed under Rattus norvegicus [1]. In addition, the inhibition entry in the assay filed under Rattus norvegicus [4] is “inactive”.
In the assay filed under Rattus norvegicus [1], `CN(CCCCCCNCc1ccccc1N)CCSSCCN(C)CCCCCCNCc1ccccc1N` gave an inhibition at 100 µM of 38%. Moreover, the inhibition result in the assay listed under Rattus norvegicus [4] is “inactive”.
In turn, `Oc1ccc(C(O)CNCCCCCCNCCSSCCNCCCCCCNCC(O)c2ccc(O)c(O)c2)cc1O` (stereo not given) came in with an inhibition in assay [2] of 92%.
Turning to `c1ccc2c(c1)OCC(CNCCCCCCNCCSSCCNCCCCCCNCC1COc3ccccc3O1)O2` (stereo not given), the inhibition at 100 µM in the assay filed under Rattus norvegicus [1] came out at 53%. Also, the inhibition entry in the assay filed under Rattus norvegicus [4] was “inactive”.
In assay [2], `C(CCCN1CCCCC1)CCNCCSSCCNCCCCCCN1CCCCC1` came in with an inhibition of 100%. Moreover, in the assay listed under Rattus norvegicus [3], the inhibition at 6 µM stood at 56%.
For `CC(C)(C)NCCSSCCNC(C)(C)C`, the inhibition entry in the assay filed under Rattus norvegicus [5] and in the assay filed under Rattus norvegicus [4] was “inactive” in each case.

For the origin of these results see ChEMBL document CHEMBL1123930, “Structure-activity relationships among di- and tetramine disulfides related to benextramine” (1987).
